The record followed here is ChEMBL document CHEMBL1255469, “In vitro activity of a new isothiazoloquinolone, ACH-702, against Mycobacterium tuberculosis and other mycobacteria” (2010).

Values after ≈ are worked out from the molar mass of the structure shown.

Experiment [1] relates to Mycobacterium tuberculosis. Briefly: Antimicrobial activity against isoniazid and rifampin-resistant Mycobacterium tuberculosis clinical isolates after 7 days by broth microdilution assay. The format is functional. As to conditions: 168 h. In outline:
(§1)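 Alamar Blue broth microdilution in 7H9GC broth (Middlebrook 7H9 base, glycerol, Casitone, 10% OADC). Drug stock 1 mg/ml in 100% DMSO, diluted in broth to a final 0.03 to 8 μg/ml. M. tuberculosis H37Rv served as the susceptible-strain control. Isoniazid and rifampin resistance was assigned beforehand by the proportion method.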
In general terms: Dilution methods test growth across graded concentrations, often in twofold steps.

In experiment [2] the test system is Mycobacterium tuberculosis. Briefly: Antimicrobial activity against isoniazid or rifampin-resistant Mycobacterium tuberculosis clinical isolates after 7 days by broth microdilution assay. Type of experiment: functional. As to conditions: 168 h. The gist of the method: as §1

Broadly, the MIC50 is an inhibitory concentration at the 50% level, which refers to growth in some studies and to a panel of isolates in others. A low value points to greater potency. What is called MIC90 is an inhibitory concentration at the 90% level, which refers to growth in some studies and to a panel of isolates in others.

`COc1c(N2CC[C@@H](C(C)(C)N)C2)c(F)cc2c(=O)c3c(=O)[nH]sc3n(C3CC3)c12`: in experiment [1], the MIC50 was found to be 0.06 µg/mL (≈ 0.139 µM) and the MIC90 was found to be 0.12 µg/mL (≈ 0.277 µM). In experiment [2], this compound had an MIC50 of 0.12 µg/mL (≈ 0.277 µM) and an MIC90 of 0.12 µg/mL (≈ 0.277 µM).
